Hit rate of the full screen: of about 330,000 compounds, about 780 (0.24%) were called active. The sample holds actives, similar compounds and a random draw of the others, so the mix is not that of the screen. Unmarked numbers belong to inactive results.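 The calls were made as follows: active = activation factor of at least 2 at 20 µM; inactive = the rest.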
tested on: intestinal alkaline phosphatase [Mus musculus]; experiment: activators of mouse IAP, primary screen, biochemical, luminescence, uHTS (AID 2805); details: muIAP, CDP-Star luminescence, 30 min; at 10 µM; active compounds read high; 1 = vehicle-only enzyme signal, 0 = enzyme-free wells
Outline: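 System: Mouse IAP enzyme | Also added: CDP-Star substrate | Dosing: Compounds dispensed in DMSO | Schedule: 30 min enzyme-substrate-compound incubation at room temperature | Technique: Chemiluminescence readout | Control set: DMSO-only wells and no-enzyme negative control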

First: COc1ccc(N(C)C(=O)C2CCN(S(=O)(=O)c3cccc4nsnc34)CC2)cc1
Second: COc1ccc(CN2C3CCCC2CC(NC(=O)c2cccc(F)c2)C3)cc1 (stereo not drawn)
The activation factor of the first is lower: 0.954 for the first, 1.11 for the second.

Going from `O=C(NCc1cccnc1)c1cnc2ccccc2n1` to `c1ccc(CCN2CN=C(Nc3nc4ccccc4o3)NC2)cc1`, the activation factor falls from 0.965 to 0.958.

First: CC(C(=O)O)N1C(=O)c2cccc3cccc1c23 (stereo not drawn)
Second: COC(=O)CNC(=O)c1ccc2c(c1)S(=O)(=O)c1ccccc1C2=O
The activation factor of the first is higher: 1.02 for the first, 1.01 for the second.

First: CCOc1ccc(C(CC(=O)O)NC(=O)Cc2ccccc2)cc1OC (stereo not drawn)
Second: CCOc1ccc(C(CC(=O)O)NC(=O)C23CC4CC(CC(C4)C2)C3)cc1OC (stereo not drawn)
The activation factor of the first is lower: 0.993 for the first, 1.06 for the second.

First: CCN(CC)Cc1nc2sc(C)c(C)c2c(=O)[nH]1
Second: CCOC(=O)c1cc(C)sc1NC(=O)C1CCC1
The activation factor of the first is lower: 0.952 for the first, 1.01 for the second.

First: Cc1cc(=O)[nH]c(Nc2cccc(Br)c2)n1
Second: CC(NC(=O)Nc1cccc([N+](=O)[O-])c1)c1ccc2c(c1)OCO2 (stereo not drawn)
The activation factor of the first is higher: 1.07 for the first, 0.95 for the second.

Compared with `C=CCOc1cccc(C2NC(=O)c3ccccc3O2)c1` (stereo not drawn), `Cc1ccccc1NC(=O)COc1cccc2c1CCNC2=O` is lower in activation factor: 1.01 for the first, 0.912 for the second.

Going from `CN(c1ccccc1)S(=O)(=O)c1cccc(NC(=O)Cc2ccc(Cl)cc2)c1` to `CN(C)S(=O)(=O)c1cccc(NC(=O)Cc2ccsc2)c1`, the activation factor falls from 1.55 to 1.06.

Going from `Cc1ccc(C(=O)N/C(=C\c2cn(C)c3ccccc23)C(=O)N2CCN(C)CC2)cc1` to `COc1ccc(-n2nc(C(=O)NCC(=O)N3CCN(c4ccccc4OC)CC3)c3ccccc3c2=O)c(OC)c1`, the activation factor rises from 0.969 to 1.03.

First: O=C(CCc1ccc(S(=O)(=O)NC2CCCCC2)cc1)NCc1ccccc1
Second: CCOc1ccccc1C(=O)NC1CC2CCCC(C1)N2Cc1ccccc1 (stereo not drawn)
The activation factor of the first is higher: 1.18 for the first, 0.947 for the second.

First: CCN(CC)N=Nc1cccc(NC(C)=O)c1
Second: CCN(C(=O)Cc1nc(N)n[nH]1)C1(C(=O)Nc2ccccc2)CCCCC1
The activation factor of the first is lower: 0.943 for the first, 1 for the second.

Going from `O=C(COc1ccc(S(=O)(=O)N2CCOCC2)cc1Cl)N1CCOCC1` to `CC[C@]12c3[nH]c4ccc(Cl)cc4c3CCN1C(=O)[C@@H](CC(=O)NCCCOC)C[C@@H]2C(=O)N1CCN(C(=O)C2CC2)CC1`, the activation factor falls from 1.01 to 0.995.

First: C[N+]1(CC(O)COc2ccccc2)CCN(C(=O)c2ccc([N+](=O)[O-])cc2)CC1 (stereo not drawn)
Second: Cn1cccc1C(C#N)c1ccccc1C#N (stereo not drawn)
The activation factor of the first is lower: 0.943 for the first, 0.962 for the second.

Compared with `O=C1C2CCCN2C(=O)N1CCCCN1CCN(c2cccc(C(F)(F)F)c2)CC1` (stereo not drawn), `Cc1ccccc1N1CCN(CCCN2C(=O)C3CCCCN3C2=O)CC1` (stereo not drawn) is higher in activation factor: 0.942 for the first, 1.05 for the second.

Compared with `CC(NC(=O)Nc1ccc2c(c1)OCO2)c1ccncc1` (stereo not drawn), `CCn1nnc2cc(C(=O)Nc3ccc(C(=O)OC(C)C)cc3)ccc21` is lower in activation factor: 1.02 for the first, 0.97 for the second.

Going from `O=C(NCC1COc2ccccc2O1)C1(c2ccccc2)CCCC1` (stereo not drawn) to `O=C(Cn1cnc2ccccc2c1=O)NCC1COc2ccccc2O1` (stereo not drawn), the activation factor falls from 1 to 0.99.

Compared with `COc1ccc(-c2nn(-c3ccccc3)cc2C(=O)Nc2nccs2)cc1OC`, `COc1ccc(NC(=O)c2cc(-c3ccc(C)o3)nc3ccccc23)cc1` is lower in activation factor: 1 for the first, 0.934 for the second.

First: S=C(NNC(=S)NC1CC2CCC1C2)NC1CC2C=CC1C2 (stereo not drawn)
Second: Cc1ccc(C)c(NC(=S)NNC(=S)Nc2ccc(C(C)C)cc2)c1
The activation factor of the first is lower: 0.928 for the first, 0.941 for the second.

First: O=C1CCC([N+](=O)[O-])C(c2ccccc2Br)N1 (stereo not drawn)
Second: O=P(O)(CN1CCCCCC1)C1Cc2ccccc2C1
The activation factor of the first is lower: 1.03 for the first, 1.05 for the second.

Compared with `C#CCOCCOCCOCCNc1nc(N2CCN(C(=O)Cn3cc(CCCCN)nn3)CC2)nc(N2CCN(C(=O)[C@H](CCCCN)n3cc(CCC(=O)O)nn3)CC2)n1`, `C#CCOCCOCCOCCNc1nc(N2CCN(C(=O)[C@H](C(C)C)n3cc(CCO)nn3)CC2)nc(N2CCN(C(=O)[C@H]([C@@H](C)CC)n3cc(CCCN=C(N)N)nn3)CC2)n1` is higher in activation factor: 0.948 for the first, 1 for the second.

Compared with `C#CCOCCOCCOCCNc1nc(N2CCN(C(=O)CCCCCCCCCCNC(=O)[C@H](CCCCN)n3cc(C)nn3)CC2)nc(N2CCN(C(=O)CCCCCCCCCCNC(=O)[C@H](CO)n3cc(CCCSC)nn3)CC2)n1`, `C#CCOCCOCCOCCNc1nc(N2CCN(C(=O)[C@H](CCCN=C(N)N)n3cc(C(N)[C@@H](C)CC)nn3)CC2)nc(N2CCN(C(=O)[C@H](CO)n3cc([C@@H](N)C(C)C)nn3)CC2)n1` (stereo partly drawn) is lower in activation factor: 1.29 for the first, 0.988 for the second.

First: COc1ccc(CCNC(=O)C2CCCN(Cc3nc(-c4cccc(Cl)c4)oc3C)C2)cc1OC (stereo not drawn)
Second: CN(C)C(=O)N1CCNCC1
The activation factor of the first is lower: 0.883 for the first, 0.933 for the second.

With `CCOc1ccc(C(CCc2ccccc2)NC(=O)c2ccc(OC)c(OC)c2)cc1OCC` (stereo not drawn) the activation factor was 2.15 (active).
In the case of `CN(c1ccccc1)S(=O)(=O)c1cccc(NC(=O)Cc2c(F)cccc2Cl)c1`, the activation factor is reported as 2.3 (active).
`COc1ccc(NC(=O)NC2CC3CCCC(C2)N3Cc2ccccc2)cc1` (stereo not drawn) was tested, and the activation factor was 3.11 (active).
For `CCc1ccc(NC(=O)NC(C)c2ccc3c(c2)OCO3)cc1` (stereo not drawn), the activation factor was 2.38 (active).
`c1ccc(-c2cc3c(NCC4COc5ccccc5O4)ncnc3s2)cc1` (stereo not drawn) was tested, and the activation factor was 2.05 (active).
`COc1ccc(NC(=O)c2cn(-c3ccccc3)nc2SC)cc1` was tested, and the activation factor was 3.32 (active).
`CC(C)c1ccc(NC(=S)NC2CC3C=CC2C3)cc1` (stereo not drawn) was tested, and the activation factor was 2.76 (active).
`C#CCOCCOCCOCCNc1nc(N2CCN(C(=O)CCCCCCCCCCNC(=O)[C@H]([C@@H](C)CC)n3cc(CCCCN=C(N)N)nn3)CC2)nc(N2CCN(C(=O)CCCCCCCCCCNC(=O)[C@H](CO)n3cc(CCCSC)nn3)CC2)n1` was tested, and the activation factor was 12.7 (active).
`C#CCOCCOCCOCCNc1nc(N2CCN(C(=O)CCCCCCCCCCNC(=O)Cn3cc(CCCCCN)nn3)CC2)nc(N2CCN(C(=O)CCCCCCCCCCNC(=O)[C@H](CO)n3cc(CCCSC)nn3)CC2)n1` was tested, and the activation factor was 2.45 (active).
